This note sets out measurements from ChEMBL document CHEMBL6096655, “Discovery of a novel, selective CK2 inhibitor class with an unusual basic scaffold” (Eur J Med Chem, 2025).

By GI50 is commonly meant the concentration giving 50% growth inhibition. Usually inhibition stands for the drop in the measured response relative to a control, in per cent. Lower therefore signals a response near the control.

For one experiment, the system named is 786-0. As to the kind of experiment: Antiproliferative activity against human 786-0 cells assessed as inhibition of cell growth measured after 3 to 4 days by MTT assay. It is filed as functional. Conditions: time 3-4 day. In short, it runs like this:
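786-O or U937 cells grown in RPMI with 2 mM L-glutamine, 1% pen/strep and 10% FCS. Cells were seeded at 5000 per well and left overnight, then switched to 1% FCS medium containing compound or DMSO (max. 0.2% final). Growth ran 3–4 days at 37 °C in 5% CO₂ without medium change, followed by MTT read-out. GI50 is the mean ± SD of at least two independent experiments.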

For experiment [1], the target named is Dual specificity tyrosine-phosphorylation-regulated kinase 2 (Homo sapiens) (UniProt Q92630). As to the kind of experiment: Inhibition of human DYRK2 at 2 uM by Eurofins kinase assay relative to control.
Experiment [2] addresses Mitogen-activated protein kinase 1 (Homo sapiens) (UniProt P28482). Description: Inhibition of human MAPK1 at 2 uM by Eurofins kinase assay relative to control.

Chain of Mitogen-activated protein kinase 1 (Homo sapiens) (P28482 whole entry): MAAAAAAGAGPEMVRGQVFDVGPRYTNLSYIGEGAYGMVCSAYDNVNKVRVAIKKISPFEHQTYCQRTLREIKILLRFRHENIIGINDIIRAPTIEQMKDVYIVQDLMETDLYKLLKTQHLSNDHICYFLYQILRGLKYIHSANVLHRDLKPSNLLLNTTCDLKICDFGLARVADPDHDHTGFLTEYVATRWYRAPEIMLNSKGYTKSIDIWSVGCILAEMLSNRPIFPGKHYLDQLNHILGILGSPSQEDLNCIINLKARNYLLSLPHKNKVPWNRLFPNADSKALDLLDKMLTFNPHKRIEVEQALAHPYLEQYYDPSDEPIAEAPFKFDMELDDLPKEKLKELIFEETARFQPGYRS
Chain of Dual specificity tyrosine-phosphorylation-regulated kinase 2 (Homo sapiens) (Q92630 whole entry): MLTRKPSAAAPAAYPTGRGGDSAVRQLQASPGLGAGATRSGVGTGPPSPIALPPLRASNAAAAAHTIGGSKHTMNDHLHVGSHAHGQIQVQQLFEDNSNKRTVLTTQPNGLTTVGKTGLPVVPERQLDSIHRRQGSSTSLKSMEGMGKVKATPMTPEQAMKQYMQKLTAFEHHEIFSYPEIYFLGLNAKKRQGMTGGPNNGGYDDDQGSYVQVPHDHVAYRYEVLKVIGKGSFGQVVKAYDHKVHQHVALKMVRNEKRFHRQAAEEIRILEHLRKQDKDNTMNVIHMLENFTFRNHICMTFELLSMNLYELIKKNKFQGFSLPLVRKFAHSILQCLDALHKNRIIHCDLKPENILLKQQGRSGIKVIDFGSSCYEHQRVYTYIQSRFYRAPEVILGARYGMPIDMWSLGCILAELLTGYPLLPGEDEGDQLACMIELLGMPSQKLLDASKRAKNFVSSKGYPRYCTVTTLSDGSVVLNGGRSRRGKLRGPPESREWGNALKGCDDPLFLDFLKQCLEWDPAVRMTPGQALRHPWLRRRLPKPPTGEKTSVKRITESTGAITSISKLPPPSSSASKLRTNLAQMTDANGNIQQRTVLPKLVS

Take `Clc1ccc(N2CCN(c3ncnc4sc5c(c34)CCNC5)CC2)cc1.O=C(O)C(F)(F)F`: in the experiment with 786-0, the GI50 is 7.3 µM. Moreover, the results for the inhibition in experiment [1] and in experiment [2] were 9% and 2%, respectively.
